Data on four compounds can be found in ChEMBL document CHEMBL4364306, “Structure-activity relationships of thiazole and benzothiazole derivatives as selective cannabinoid CB2 agonists with in vivo anti-inflammatory properties” (Eur J Med Chem, 2019).

For orientation: EC50 means the concentration needed to bring the measured effect to its halfway point.

The source made the active and inactive calls. The calls are words filed in the database; no cut-off is given here.

Experiment [1] deals with T1, Cannabinoid receptor 2 (Homo sapiens, UniProt P34972). In words: Agonist activity at recombinant human CB2R expressed in CHOK1 cells assessed as inhibition of NKH477-stimulated intracellular cAMP levels after 30 mins by chemiluminescent detection based cAMP Hunter assay. Format: functional, cell-based. The method in brief:
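CHO-K1 cells overexpressing human CB2R, plated 30,000 cells/well, overnight 37 °C, 5% CO2. Compound dose-responses incubated 30 min at 37 °C with NKH-477 (25 µM) to stimulate adenylate cyclase. Enzyme fragment complementation chemiluminescence read. Normalised to NKH-477 alone as 100%; mean ± SEM of three independent experiments in triplicate.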
(In general: cAMP levels reflect the balance of adenylyl cyclase and phosphodiesterase activity.)

For experiment [2], the target named is T1, Cannabinoid receptor 2. In words: Antagonist activity at N-terminal Flag epitope tagged CB2 (unknown origin) expressed in HTLA cells assessed as decrease in CP55940-induced beta-arrestin recruitment pretreated with non-selective cannabinoid receptor agonist CP55940 for 30 mins and measured after 20 mins by Tango assay. It is filed as cell-based. (Arrestin recruitment assays detect the binding of arrestin to an activated receptor.)

Experiment [3] has as its target T2, Cannabinoid receptor 1 (Homo sapiens, UniProt P21554). In words: Displacement of [3H]CP55940 from recombinant human CB1R expressed in HEK293 cell membranes at 10 uM incubated for 90 mins relative to control. (In general: Loss of bound radioactivity is the signal in a displacement assay; it reports binding, not function.)
Experiment [4] concerns the target T2, Cannabinoid receptor 1. In words: Antagonist activity at N-terminal Flag epitope tagged CB1 (unknown origin) expressed in HTLA cells assessed as decrease in CP55940-induced beta-arrestin recruitment pretreated with non-selective cannabinoid receptor agonist CP55940 for 30 mins and measured after 20 mins by Tango assay. It is filed as cell-based.
The species entered for another experiment is Homo sapiens. In words: Selectivity index, ratio of Ki for recombinant human CB1R expressed in HEK293 cell membranes to Ki for recombinant human CB2R expressed in HEK293 cell membranes. Format: cell-based.
For experiment [5], the target named is T1, Cannabinoid receptor 2. In words: Agonist activity at N-terminal Flag epitope tagged CB2 (unknown origin) expressed in HTLA cells assessed as increase of beta-arrestin recruitment by Tango assay. It is filed as cell-based. The essentials: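 β-arrestin Tango assay: HTLA cells transfected overnight with GPCR tango constructs, plated at 15,000 cells/well in DMEM with 1% dFBS, recovered ≥6 h. Drugs in Tango buffer (20 mM HEPES, 1x HBSS, pH 7.40) added overnight, full concentration-response (maximum 30 µM). BrightGlo reagent, 20 min room temperature in dark, luminescence read.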

Experiment [6] deals with T2, Cannabinoid receptor 1. As to the kind of experiment: Agonist activity at N-terminal Flag epitope tagged CB1 (unknown origin) expressed in HTLA cells assessed as increase of beta-arrestin recruitment by Tango assay. Format: cell-based. The method in brief:
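HTLA cells transfected overnight with GPCR Tango constructs, plated at 15,000 cells/well in DMEM with 1% dFBS and allowed to recover at least 6 h. Compounds in Tango buffer (20 mM HEPES, 1x HBSS, pH 7.40) added overnight, full concentration-response up to 30 µM against CP-55,940 as reference agonist. BrightGlo reagent added for 20 min at room temperature in the dark, then luminescence read.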

Experiment [7] has as its target T1, Cannabinoid receptor 2. In words: Displacement of [3H]CP55940 from recombinant human CB2R expressed in HEK293 cell membranes at 10 uM incubated for 90 mins relative to control.
The subject of experiment [8] is Mus musculus. As to the kind of experiment: Anti-inflammatory activity in Swiss albino mouse model of DSS-induced acute colitis as IL1beta level in colon tissue at 10 mg/kg, ip administrated for 7 days by ELISA (reference value: 140.9 +/- 8.551 pg/mg). Format: functional.
The subject of experiment [9] is Mus musculus. As to the kind of experiment: Anti-colitis activity in Swiss albino mouse model of DSS-induced acute colitis assessed as reduction in DSS-induced desquamation in lining of mucosal epithelium in colon tissue at 10 mg/kg, ip administrated for 7 days by H and E staining based light microscopic method. Format: functional, organism-based. The essentials:
(§1)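 DSS colitis (3% DSS, 7 days) in male Swiss albino mice with daily ip 10 mg/kg in 4% DMSO/2% tween/saline. Distal colon fixed in 10% formol saline 24 h, paraffin-embedded, 4 µm sections, H&E, light microscopy scored for epithelial ulceration/desquamation, mucosal and submucosal infiltration, submucosal oedema, haemorrhage, lymphoid hyperplasia.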

Experiment [10] concerns Mus musculus. As to the kind of experiment: Anti-colitis activity in Swiss albino mouse model of DSS-induced acute colitis assessed as reduction in DSS-induced ulceration in distal part of colon at 10 mg/kg, ip administrated for 7 days by H and E staining based light microscopic method. Format: functional, organism-based. The method in brief:
as §1

For experiment [11], the system named is Mus musculus. As to the kind of experiment: Anti-colitis activity in Swiss albino mouse model of DSS-induced acute colitis assessed as reduction in DSS-induced haemorrhage in colon at 10 mg/kg, ip administrated for 7 days by H and E staining based light microscopic method. Format: functional, organism-based. The essentials: as §1
In experiment [12] the test system is Mus musculus. As to the kind of experiment: Anti-colitis activity in Swiss albino mouse model of DSS-induced acute colitis assessed as reduction in DSS-induced inflammatory cells infiltration in the submucosa in colon at 10 mg/kg, ip administrated for 7 days by H and E staining based light microscopic method. It is filed as functional, organism-based. The essentials: as §1

Experiment [13] concerns Mus musculus. As to the kind of experiment: Anti-colitis activity in Swiss albino mouse model of DSS-induced acute colitis assessed as reduction in DSS-induced lymphoid hyperplasia in the sub-musoca in colon at 10 mg/kg, ip administrated for 7 days by H and E staining based light microscopic method. It is filed as functional, organism-based. The essentials: as §1
For experiment [14], the system named is Mus musculus. In words: Anti-inflammatory activity in Swiss albino mouse model of DSS-induced acute colitis as TNFalpha level in colon tissue at 10 mg/kg, ip administrated for 7 days by ELISA (reference value: 102.4 +/- 5.043 pg/mg). It is filed as functional.
The subject of experiment [15] is Mus musculus. As to the kind of experiment: Anti-colitis activity in Swiss albino mouse model of DSS-induced acute colitis assessed as reduction in DSS-induced oedema in colon at 10 mg/kg, ip administrated for 7 days by H and E staining based light microscopic method. Format: functional, organism-based. The method in brief:
as §1

Experiment [16] deals with Mus musculus. As to the kind of experiment: Anti-colitis activity in Swiss albino mouse model of DSS-induced acute colitis assessed as disease activity index at 10 mg/kg, ip administrated for 7 days (reference value: 7.143 +/- 1.29). Format: functional.
Experiment [17] concerns Mus musculus. In words: Anti-colitis activity in Swiss albino mouse model of DSS-induced acute colitis assessed as colon length at 10 mg/kg, ip administrated for 7 days (reference value: 7.314 +/- 0.1143 cm). Format: functional.

T1 sequence (P34972 whole entry, the tested form may be a part): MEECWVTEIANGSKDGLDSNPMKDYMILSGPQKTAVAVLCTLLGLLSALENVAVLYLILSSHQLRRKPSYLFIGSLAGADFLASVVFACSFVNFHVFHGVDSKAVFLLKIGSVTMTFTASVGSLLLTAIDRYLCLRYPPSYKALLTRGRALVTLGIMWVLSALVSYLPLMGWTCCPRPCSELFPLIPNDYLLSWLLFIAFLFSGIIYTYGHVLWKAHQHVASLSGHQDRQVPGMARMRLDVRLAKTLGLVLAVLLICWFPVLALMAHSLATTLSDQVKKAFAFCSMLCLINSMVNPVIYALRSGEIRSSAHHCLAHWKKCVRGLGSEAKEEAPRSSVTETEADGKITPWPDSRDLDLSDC
T2 sequence (P21554 whole entry): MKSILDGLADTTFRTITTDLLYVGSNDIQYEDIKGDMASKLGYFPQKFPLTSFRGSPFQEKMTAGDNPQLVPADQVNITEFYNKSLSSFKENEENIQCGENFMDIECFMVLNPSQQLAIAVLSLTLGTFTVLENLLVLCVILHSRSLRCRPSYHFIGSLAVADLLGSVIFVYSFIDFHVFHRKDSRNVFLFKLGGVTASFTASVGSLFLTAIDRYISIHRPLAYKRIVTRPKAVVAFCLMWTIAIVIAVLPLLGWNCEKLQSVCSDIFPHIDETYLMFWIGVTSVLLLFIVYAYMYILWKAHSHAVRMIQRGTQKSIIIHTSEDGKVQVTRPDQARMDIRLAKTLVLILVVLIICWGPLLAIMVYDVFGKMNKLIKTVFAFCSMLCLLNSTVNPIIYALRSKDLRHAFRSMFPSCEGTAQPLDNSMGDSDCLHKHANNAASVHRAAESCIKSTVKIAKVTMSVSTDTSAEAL

For the compound `CCCCCn1/c(=N\C(=O)C23CC4CC(CC(C4)C2)C3)sc2ccccc21`, the EC50 on Cannabinoid receptor 2 [1] is 57 nM; on Cannabinoid receptor 2 [2], greater than 30000 nM; at Cannabinoid receptor 1 [4], greater than 30000 nM; at Cannabinoid receptor 2 [5] it was 26.3 nM; on Cannabinoid receptor 1 [6] it was 1620 nM. Also, the result at Cannabinoid receptor 1 [3] and on Cannabinoid receptor 2 [7] was Active. In addition, the Ratio Ki in the experiment filed under Homo sapiens is 120.
Regarding `CCCCCn1/c(=N/C(=O)c2cccc3ccccc23)sc2ccccc21`, the 50% effective concentration (EC50) on Cannabinoid receptor 2 [1] was 68 nM; on Cannabinoid receptor 2 [2], greater than 30000 nM; at Cannabinoid receptor 1 [4], greater than 30000 nM; on Cannabinoid receptor 2 [5] it was 12.9 nM; at Cannabinoid receptor 1 [6] it was 126 nM. Besides, the outcome on Cannabinoid receptor 1 [3] and at Cannabinoid receptor 2 [7] was Active. Further, the Ratio Ki in the experiment listed under Homo sapiens came to 22.2.
On to `CCCCCn1/c(=N/C(=O)c2cccc(C(F)(F)F)c2)sc2ccccc21`, for which the Activity is recorded as 102.4 pg/mg with Mus musculus [8], 58.71 pg/mg in the experiment with Mus musculus [14] and 6.729 cm in the experiment with Mus musculus [17]. Also, the result in the experiment with Mus musculus [9], in the experiment with Mus musculus [10], at Cannabinoid receptor 1 [3], in the experiment with Mus musculus [11], with Mus musculus [13] and in the experiment on Mus musculus [15] was Active. In addition, on Cannabinoid receptor 2 [7], the result was Active. Moreover, the 50% effective concentration (EC50) was 306 nM on Cannabinoid receptor 2 [1]; greater than 30000 nM on Cannabinoid receptor 2 [2]; greater than 30000 nM at Cannabinoid receptor 1 [4]; 129 nM at Cannabinoid receptor 2 [5]; greater than 30000 nM on Cannabinoid receptor 1 [6]. In the experiment on Mus musculus [12], the result was inactive. In addition, the Ratio Ki in the experiment listed under Homo sapiens stood at 429. Also, in the experiment with Mus musculus [16], the Activity_index is reported as 3.286.
With `Cc1nc(C)c(C(=O)NC23CC4CC(CC(C4)C2)C3)s1`, the half-maximal effective concentration (EC50) at Cannabinoid receptor 2 [2], at Cannabinoid receptor 1 [4], at Cannabinoid receptor 2 [5] and at Cannabinoid receptor 1 [6] was greater than 30000 nM each time. Moreover, the outcome on Cannabinoid receptor 1 [3] and at Cannabinoid receptor 2 [7] was Active. Moreover, the Ratio Ki in the experiment listed under Homo sapiens was greater than 6.
